Measured values taken from article PMC12079591 (ACS Omega, 2025).
Like-named read-outs stand apart in the source and are kept apart here.

Tests used:
MDA-MB-231 = test: Cell proliferation assay; assay type: cell-based, human
In short: (§1)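 Mycoplasma-negative, STR-authenticated cells were seeded at 4000−6000/well and kept overnight at 37 °C, 5% CO2. Graded test compound concentrations or solvent control were added to triplicate wells. Adherent lines were read by SRB (OD 510 nm) and suspension lines by MTT (OD 570 nm). IC50 was obtained by nonlinear regression. Results are means ± SD (n ≥ 2).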

PC-3 = test: Cell proliferation assay; assay type: cell-based, human
In short: as §1

K562 = test: Cell proliferation assay; assay type: cell-based; conditions: Homo sapiens, K562, read-out: IC50 K562
In short: as §1

K562/ADR = test: Cell proliferation assay, multidrug-resistant K562/ADR; assay type: cell-based; conditions: for IC50: Homo sapiens, K562/Adr, read-out: IC50 K562/ADR; for RF (resistance factor): K562/ADR versus K562
In short: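 K562/ADR cells were derived from parental K562 by stepwise increases in ADR concentration. Proliferation was measured by the SRB (adherent) or MTT (suspension) method: 4000−6000 cells/well seeded overnight at 37 °C, 5% CO2, graded test compound in triplicate wells. IC50 was obtained by nonlinear regression. The resistance factor compares K562/ADR with parental K562. Results are means ± SD (n ≥ 2).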

[1] = 1 h postinjection; cited from earlier work
[2] = read-out: IC50 MDA-MB-231, breast carcinoma, mean ± SD (n ≥ 2)
[3] = read-out: IC50 PC-3, prostate carcinoma, mean ± SD (n ≥ 2)

Question: For COc1ccc(-c2coc3cc(O)ccc3c2=O)cc1 [formononetin, reference compound], which IC50 (MDA-MB-231; Homo sapiens, MDA-MB-231, read-out: IC50 MDA-MB-231) is on record?
Answer: > 100 µM

Question: What about the IC50 (PC-3; Homo sapiens, PC-3, read-out: IC50 PC-3) of the same compound?
Answer: > 100 µM

Question: With COc1cccc2c1C(=O)c1c(O)c3c(c(O)c1C2=O)C[C@@](O)(C(=O)CO)C[C@@H]3O[C@H]1C[C@H](N)[C@H](O)[C@H](C)O1 [adriamycin] as the compound, how does the IC50 (K562) read?
Answer: 0.0267 ± 0.00082 µM

Question: And the IC50 (K562/ADR)?
Answer: 2.84 ± 1.06 µM

Question: What about the “RF (resistance factor)” value (K562/ADR) of the same compound?
Answer: 106.35

Question: With CC(=O)O[C@H]1C(=O)[C@@]2(C)[C@H]([C@H](OC(=O)c3ccccc3)[C@]3(O)C[C@H](OC(=O)[C@H](O)[C@@H](NC(=O)c4ccccc4)c4ccccc4)C(C)=C1C3(C)C)[C@]1(OC(C)=O)CO[C@@H]1C[C@@H]2O [paclitaxel] as the compound, how does the IC50 (K562) read?
Answer: 0.00157 ± 0.0015 µM

Question: What about the IC50 (K562/ADR) of the same compound?
Answer: > 10 µM

Question: What about the “RF (resistance factor)” value (K562/ADR) of the same compound?
Answer: >6000

Question: And the “RF (resistance factor)” value (K562/ADR; listed as PTX)?
Answer: over 6000

Question: What does the source list for CCC1=C[C@@H]2CN(C1)Cc1c([nH]c3ccccc13)[C@@](C(=O)OC)(c1cc3c(cc1OC)N(C)[C@H]1[C@@](O)(C(=O)OC)[C@H](OC(C)=O)[C@]4(CC)C=CCN5CC[C@]31[C@@H]54)C2 [vinorelbine]?
Answer: IC50 (K562): 0.00157 ± 0.00112 µM; IC50 (K562/ADR): 0.326 ± 0.0425 µM; RF (resistance factor) (K562/ADR): 230.86

Question: With “3-(1,2-Dicarba-closo-dodecarboranyl)-7-methoxychroman-4-one [Compound 1i]” as the compound, how does the IC50 (MDA-MB-231; [2]) read?
Answer: 25.4 ± 7.3 µM

Question: And the IC50 (PC-3; [3])?
Answer: 38 ± 2.79 µM

Question: Which results are given for “3-(1,2-Dicarba-closo-dodecarboranyl)-5-hydroxy-7-methoxy-4H-chromen-4-one [Compound 1f]”?
Answer: IC50 (MDA-MB-231; [2]): > 100 µM; IC50 (PC-3; [3]): > 100 µM

Question: For O=C([O-])CN(CCN(CC(=O)[O-])Cc1cc(CCC(=O)NCCCCCC(=O)NCCCC[C@H](NC(=O)N[C@@H](CCC(=O)O)C(=O)O)C(=O)O)ccc1[O-])Cc1cc(CCC(=O)O)ccc1[O-].[68Ga+3].[OH3+] [^68Ga-PSMA11], which brain uptake [1] is on record?
Answer: 0.013 ± 0.004 % ID/g

Question: Which IC50 (MDA-MB-231; [2]) does the source give for “3-(1,2-Dicarba-closo-dodecarboranyl)-7-methoxy-4H-chromen-4-one [Compound 1b]” here?
Answer: 47.5 ± 7.39 µM

Question: And the IC50 (PC-3; [3])?
Answer: 54.7 ± 6.26 µM

Question: Which IC50 (MDA-MB-231; [2]) does the source give for “3-(1,2-Dicarba-closo-dodecarboranyl)-4H-chromen-4-one [Compound 1a]” here?
Answer: 75.2 ± 20.8 µM

Question: And the IC50 (PC-3; [3])?
Answer: 66.6 ± 8.79 µM
